Data from ChEMBL document CHEMBL4616694, “Selective Covalent Targeting of Mutated EGFR(T790M) with Chlorofluoroacetamide-Pyrimidines” (ACS Med Chem Lett, 2020).
Activity calls are given as the source filed them. The rule behind the calls is not given here.

Experiments:
[1] = system: NCI-H1975; experiment: Antiproliferative activity against human NCI-H1975 cells harboring EGFR L858R/T790M mutant assessed as reduction in cell viability measured after 72 hrs by WST assay; format: functional, cell-based; details: NCI-H1975, 72 h
[2] = Selectivity index, ratio of IC50 for human NCI-H292 cells expressing wild type EGFR assessed as reduction in cell viability measured after 72 hrs by MTT assay to IC50 for human NCI-H1975 cells harboring EGFR L858R/T790M mutant assessed as reduction in cell viability measured after 72 hrs by MTT assay; format: functional
[3] = system: NCI-H292; experiment: Antiproliferative activity against human NCI-H292 cells expressing wild type EGFR assessed as reduction in cell viability measured after 72 hrs by WST assay; format: functional, cell-based; details: NCI-H292, 72 h
[4] = system: Epidermal growth factor receptor (Homo sapiens), P00533 [L858R,T790M]; experiment: (§1) Binding affinity to recombinant human EGFR L858R/T790M mutant kinase domain assessed as rapid covalent modification at 2 uM pretreated with compound followed by subsequent addition of copper-catalyzed azide-alkyne cyclo with rhodamine azide measured after 72 hrs by coomassie brilliant blue staining based in-gel fluorescence assay
[5] = system: Epidermal growth factor receptor (Homo sapiens), P00533 [L858R,T790M]; experiment: Binding affinity to EGFR L858R/T790M mutant expressed in human H1975 cells assessed as protein labeling at 1 uM measured after 1 hr by pull down based Western blot analysis
[6] = biological target: Epidermal growth factor receptor (Homo sapiens) (UniProt P00533); experiment: (§2) Competitive binding affinity to EGFR in human H1975 cells assessed as protein labeling pretreated with compound followed by subsequent addition of copper-catalyzed azide-alkyne cyclo with rhodamine azide measured after 1 hr by in-gel fluorescence assay; format: cell-based
Procedure, shortened: (§3)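 H1975 cells were incubated with the alkyne CFA probe for 1 h at 37 °C. Labeled proteins were clicked to rhodamine-azide by CuAAC and resolved by in-gel fluorescence, with EGFR taken as the 175 kDa band. For competition, excess osimertinib was present. Labeling was also run across probe concentrations, including 1–10 µM.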

[7] = system: Epidermal growth factor receptor (Homo sapiens), P00533 [L858R,T790M]; experiment: Competitive binding affinity to EGFR L858R/T790M mutant expressed in human H1975 cells assessed as SILAC ratio at 5 uM measured after 2 hrs by MS analysis; format: cell-based
Procedure, shortened: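 SILAC mass spectrometry in isotopically labeled H1975 cells treated with the probe at 5 µM for 2 h at 37 °C, followed by streptavidin enrichment. Reported values are log2 median SILAC ratios (probe/DMSO or probe/probe) from triplicate MS analyses of a single enriched sample.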

[8] = biological target: Epidermal growth factor receptor (Homo sapiens) (UniProt P00533); experiment: Binding affinity to wild type EGFR expressed in human H292 cells assessed as protein labeling at 1 uM measured after 1 hr by pull down based Western blot analysis
[9] = biological target: Epidermal growth factor receptor (Homo sapiens) (UniProt P00533); experiment: Competitive binding affinity to EGFR in human H1975 cells assessed as protein labeling at 1 uM pretreated with compound followed by subsequent addition of copper-catalyzed azide-alkyne cyclo with rhodamine azide by in-gel fluorescence assay; format: cell-based; details: TDE = time-dependent effect
Procedure, shortened: (§4)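 H1975 cells were labeled over time with 1 µM alkyne probe, with incubations extending to 10 h. Labeled proteins were conjugated to rhodamine-azide by copper-catalyzed azide-alkyne cycloaddition and read by in-gel fluorescence.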

[10] = biological target: Epidermal growth factor receptor (Homo sapiens) (UniProt P00533); experiment: Competitive binding affinity to wild type EGFR expressed in human H292 cells assessed as protein labeling pretreated with compound followed by subsequent addition of copper-catalyzed azide-alkyne cyclo with rhodamine azide incubated for 2 hrs by in-gel fluorescence assay; format: cell-based
[11] = system: Epidermal growth factor receptor (Homo sapiens), P00533 [L858R,T790M]; experiment: as §2, with “EGFR L858R/T790M mutant” for “EGFR”, “fluorescent band formation at 5 uM” for “protein labeling”, “hr in presence of osimertinib” for “hr”; format: cell-based; procedure, shortened: as §3
[12] = biological target: Epidermal growth factor receptor (Homo sapiens) (UniProt P00533); experiment: Competitive binding affinity to wild type EGFR expressed in human H292 cells assessed as protein labeling at 1 uM pretreated with compound followed by subsequent addition of copper-catalyzed azide-alkyne cyclo with rhodamine azide by in-gel fluorescence assay; format: cell-based; details: TDE = time-dependent effect
[13] = system: Epidermal growth factor receptor (Homo sapiens), P00533 [L858R,T790M]; experiment: as §1, with “stability of compound-protein adduct” for “rapid covalent modification”, “24” for “72”
[14] = biological target: Epidermal growth factor receptor (Homo sapiens) (UniProt P00533); experiment: Competitive binding affinity to wild type EGFR expressed in human H292 cells assessed as SILAC ratio at 5 uM measured after 2 hrs by MS analysis; format: cell-based
[15] = system: Epidermal growth factor receptor (Homo sapiens), P00533 [L858R,T790M]; experiment: as §2, with “EGFR L858R/T790M” for “EGFR”, “fluorescent band formation by measuring molecular weight at 5 uM” for “protein labeling”; format: cell-based; procedure, shortened: as §3
[16] = biological target: Epidermal growth factor receptor (Homo sapiens) (UniProt P00533); experiment: Competitive binding affinity to wild type EGFR expressed in human HEK293 cells assessed as protein labeling at 1 uM pretreated with compound followed by subsequent addition of copper-catalyzed azide-alkyne cyclo with rhodamine azide by in-gel fluorescence assay; format: cell-based; details: TDE = time-dependent effect
[17] = biological target: Epidermal growth factor receptor (Homo sapiens) (UniProt P00533); experiment: Competitive binding affinity to wild type EGFR expressed in human HEK293 cells assessed as protein labeling pretreated with compound followed by subsequent addition of copper-catalyzed azide-alkyne cyclo with rhodamine azide incubated for 2 hrs by in-gel fluorescence assay; format: cell-based
[18] = biological target: Epidermal growth factor receptor (Homo sapiens) (UniProt P00533); experiment: Competitive binding affinity to EGFR in human H1975 cells assessed as protein labeling at 1 uM pretreated with compound followed by subsequent addition of copper-catalyzed azide-alkyne cyclo with rhodamine azide incubated for 10 hrs by in-gel fluorescence assay; format: cell-based; procedure, shortened: as §4
[19] = system: Epidermal growth factor receptor (Homo sapiens), P00533 [L858R,T790M]; experiment: Inhibition of EGFR L858R/T790M mutant in human H1975 cells assessed as reduction in autophosphorylation at Y1068 residue at 10 nM by Western blot analysis; format: cell-based
Procedure, shortened: (§5)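 H1975 cells were treated at 10 nM, and EGFR Y1068 autophosphorylation was assessed by western blot. For irreversibility, compound was washed out of the culture medium and phospho-EGFR was examined for at least 8 h afterwards.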

[20] = Half life of compound in phosphate buffer at pH 7.4 and 37 degree C under neutral aqueous condition in presence of excess glutathione; format: physicochemical; details: phosphate buffer with excess glutathione
Procedure, shortened: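 Compound was incubated with excess glutathione under neutral aqueous conditions (pH 7.4, 37 °C), and half-reaction time was determined from the time course.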

[21] = system: Epidermal growth factor receptor (Homo sapiens), P00533 [L858R,T790M]; experiment: Binding affinity to recombinant human EGFR L858R/T790M mutant kinase domain expressed in baculovirus infected insect cells assessed as covalent bond formation between protein Cys797 residue-compound by LC-MS/MS analysis
[22] = system: Epidermal growth factor receptor (Homo sapiens), P00533 [L858R,T790M]; experiment: Irreversible inhibition of EGFR L858R/T790M mutant in human H1975 cells assessed as reduction in autophosphorylation at Y1068 residue at 10 nM measured after 8 hrs post compound washout by Western blot analysis; format: cell-based; procedure, shortened: as §5
[23] = Mean residence time in BALB/c mouse at 25 mg/kg, po administered as single dose measured at 2 hrs; format: ADME, organism-based; details: in vivo
Procedure, shortened: (§6)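 Mice received a single oral dose of 25 mg/kg. Plasma compound levels were followed over time, giving peak concentration with its time and mean residence time.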

[24] = system: Epidermal growth factor receptor (Homo sapiens), P00533 [L858R,T790M]; experiment: as §1, with “compound-protein adduct formation” for “rapid covalent modification”
[25] = Cmax in BALB/c mouse at 25 mg/kg, po administered as single dose measured at 2 hrs; format: ADME, organism-based; set-up: dose 25 mg/kg, route oral; details: in vivo; procedure, shortened: as §6
[26] = species: Homo sapiens; experiment: Selectivity index, ratio of IC50 for wild type EGFR (unknown origin) to IC50 for human EGFR L858R/T790M mutant expressed in baculovirus infected insect cells
[27] = system: Epidermal growth factor receptor (Homo sapiens), P00533 [L858R,T790M]; experiment: as §1, with “fluorescent band formation” for “rapid covalent modification”

Molecule `COc1cc(N(C)CCN(C)C)c(NC(=O)[C@@H]2CCCN2C(=O)C(F)Cl)cc1Nc1ncc(Cl)c(-c2c[nH]c3ccccc23)n1` (some centres undefined) has an IC50 [1] of 56 nM.
Molecule `COc1cc(N(C)CCN(C)C)c(NC(=O)[C@@H]2CCN2C(=O)C(F)Cl)cc1Nc1ncc(Cl)c(-c2c[nH]c3ccccc23)n1` (some centres undefined) has an IC50 [1] of 380 nM.
`COc1cc(N(C)CCN(C)C)c(NC(=O)[C@@H]2C[C@@H](O)CN2C(=O)C(F)Cl)cc1Nc1ncc(Cl)c(-c2c[nH]c3ccccc23)n1` (some centres undefined) showed an IC50 [1] of 150 nM.
For `COc1cc(N(C)CCN(C)C)c(NC(=O)[C@H](C)NC(C)=O)cc1Nc1ncc(C(F)(F)F)c(-c2c[nH]c3ccccc23)n1`, the “Ratio IC50” value [2] was 7.8, the IC50 [3] was 3590 nM and the IC50 [1] was 460 nM.
For `C=CC(=O)Nc1cc(Nc2nccc(-c3cn(C)c4ccccc34)n2)c(OC)cc1N(C)CCN(C)C` [OSIMERTINIB], the “Ratio IC50” value [2] was […], the IC50 [3] was 220 nM and the IC50 [1] was […].
In the case of `COc1cc(N(C)CCN(C)C)c(NC(=O)CNC(=O)C(F)Cl)cc1Nc1ncc(Cl)c(-c2c[nH]c3ccccc23)n1` (centres undefined), the IC50 [1] is reported as 130 nM.
With `COc1cc(N(C)CCN(C)C)c(NC(=O)[C@H](C)NC(=O)C(F)Cl)cc1Nc1ncc(Cl)c(-c2c[nH]c3ccccc23)n1` (some centres undefined) the “Ratio IC50” value [2] was 22.9, the IC50 [3] was 710 nM and the IC50 [1] was 31 nM.
Work on `COc1cc(N(C)CCN(C)C)c(NC(=O)C(F)Cl)cc1Nc1ncc(Cl)c(-c2c[nH]c3ccccc23)n1` (centres undefined) yielded an IC50 [1] of 50 nM.
In the case of `C#CCCN(C)CCN(C)c1cc(OC)c(Nc2nccc(-c3cn(C)c4ccccc34)n2)cc1NC(=O)C=C`, the Activity [4] is reported as “Active”, the Activity [5] is reported as “Active” and the Activity [6] is reported as “Dose-dependent effect”. For the same molecule, the IC50 [1] was 72 nM, the log(ratio) [7] was -0.059 and the Activity [8] was “Active”. For the same molecule, the Activity [9] was “Tde”.
For `C#CCCN(C)CCN(C)c1cc(OC)c(Nc2ncc(C(F)(F)F)c(-c3c[nH]c4ccccc34)n2)cc1NC(=O)[C@H](C)NC(=O)C(F)Cl` (some centres undefined), the Activity [5] was “Active”, the Activity [10] was “Dose-dependent effect” and the Activity [11] was “inactive”. For the same molecule, the Activity [12] was “Tde”, the Activity [6] was “Dose-dependent effect” and the Activity [13] was “Active”. The log(ratio) [14] was 3.2, the IC50 [1] was 51 nM and the Activity [8] was “Active”. For the same molecule, the Activity [15] was 175 kDa, the Activity [16] was “Tde” and the Activity [17] was “Dose-dependent effect”. The Activity [9] was “Tde” and the Activity [18] was “Active”.
In the case of `COc1cc(N(C)CCN(C)C)c(NC(=O)[C@H](C)NC(=O)C(F)Cl)cc1Nc1ncc(C(F)(F)F)c(-c2c[nH]c3ccccc23)n1` (some centres undefined), the “Ratio IC50” value [2] is reported as 91.3, the inhibition [19] is reported as “Active” and the half-life [20] is reported as 49.4 h. The Activity [21] was “Active”, the IC50 [3] was 1370 nM and the inhibition [22] was “Active”. For the same molecule, the MRT [23] was 8.9 h, the Activity [24] was “Active” and the IC50 [1] was 15 nM. For the same molecule, the Cmax [25] was 510 nM, the Ratio IC50 [26] was 44.7 and the Activity [27] was “Active”.
Molecule `COc1cc(N(C)CCN(C)C)c(NC(=O)[C@H](CC(C)C)NC(=O)C(F)Cl)cc1Nc1ncc(Cl)c(-c2c[nH]c3ccccc23)n1` (some centres undefined) has an IC50 [1] of 52 nM.
Work on `COc1cc(N(C)CCN(C)C)c(NC(=O)[C@@H](C)NC(=O)C(F)Cl)cc1Nc1ncc(Cl)c(-c2c[nH]c3ccccc23)n1` (some centres undefined) yielded an IC50 [1] of 440 nM.
With `COc1cc(N(C)CCN(C)C)c(NC(=O)C(F)Cl)cc1Nc1ncc(C(F)(F)F)c(-c2c[nH]c3ccccc23)n1` (centres undefined) the “Ratio IC50” value [2] was 17.3, the IC50 [3] was 570 nM and the IC50 [1] was 33 nM.
With `CNC(=O)[C@H](CSC(F)C(=O)N[C@@H](C)C(=O)Nc1cc(Nc2ncc(C(F)(F)F)c(-c3c[nH]c4ccccc34)n2)c(OC)cc1N(C)CCN(C)C)NC(C)=O` (some centres undefined) the half-life [20] was 11.2 h.
`COc1cc(N(C)CCN(C)C)c(NC(=O)[C@H](CO)NC(=O)C(F)Cl)cc1Nc1ncc(Cl)c(-c2c[nH]c3ccccc23)n1` (some centres undefined) showed an IC50 [1] of 320 nM.
